Results from paper PMC5110259 (Clinical cancer drugs, 2016).

Tests used:
DNS cytotoxicity assay [1] = type: cell-based; details: human, CEM cells vs Hs-27 cells
Outline: (§1)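 Suspension cells plated at 10,000/well and exposed 20 h (footnote: 24 h) to graded concentrations in 1% v/v DMSO. Hoechst 33342/PI (1 μg/ml each) added for the final hour, then 3x3-field imaging. Dead cells were double-stained nuclei, DMSO background subtracted. CC50 by linear regression, triplicate. SCI = CC50 non-cancerous / CC50 cancer, using Hs-27 in the table and Hs-27, MCF-10A and CCD-112CoN for Jurkat.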

CEM = assay: DNS cytotoxicity assay; type: cell-based; details: Homo sapiens, CCRF-CEM, 24 h, read-out: Cytotoxic concentration 50% (CC50)
Outline: as §1

DNS cytotoxicity assay [2] = type: cell-based; details: human
Outline: as §1

Jurkat = assay: DNS cytotoxicity assay; type: cell-based; details: Homo sapiens, Jurkat, 24 h, read-out: Cytotoxic concentration 50% (CC50)
Outline: as §1

DNS cytotoxicity assay [3] = type: cell-based; details: human, Nalm 6 cells vs Hs-27 cells
Outline: as §1

Nalm 6 = assay: DNS cytotoxicity assay; type: cell-based; details: Homo sapiens, NALM-6, 24 h, read-out: Cytotoxic concentration 50% (CC50)
Outline: as §1

DNS cytotoxicity assay [4] = type: cell-based; details: human, Ramos cells vs Hs-27 cells
Outline: as §1

Ramos = assay: DNS cytotoxicity assay; type: cell-based; details: Homo sapiens, Ramos, 24 h, read-out: Cytotoxic concentration 50% (CC50)
Outline: as §1

DNS cytotoxicity assay [5] = type: cell-based; details: human, CCD-112CoN non-cancerous colon fibroblasts
Outline: (§2)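 DNS imaging assay. Adherent cells seeded at 5,000/well, incubated 20 h (table footnote says 24 h) with several compound concentrations in 1% v/v DMSO final. Hoechst 33342 and PI (1 μg/ml each, final) added 1 h before imaging 3x3 fields at 20x. Dead cells = Hoechst/PI co-localized nuclei. Values corrected by subtracting the mean % dead of six DMSO wells. CC50 by linear regression, triplicate.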

DNS cytotoxicity assay [6] = type: cell-based; details: human, Hs-27 non-cancerous foreskin fibroblasts
Outline: as §2

DNS cytotoxicity assay [7] = type: cell-based; details: human, MCF-10A non-cancerous mammary epithelial cells
Outline: as §2

Jurkat cells [8] = assay: Apoptosis assay via annexin V-FITC/PI staining, Jurkat; type: cell-based, human; details: 24 h; for apoptosis (phosphatidylserine externalization, annexin V-FITC positive cells): 1 μM, flow cytometry
Outline: (§3)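 Annexin V-FITC/PI co-staining read by flow cytometry after 24 h exposure. Excitation was at 488 nm, with FITC read on FL1 and PI on FL2. Cells that were PI-positive but annexin-negative were scored as necrotic. Controls were untreated cells, 1% v/v DMSO, 300 μM H2O2, and curcumin and EF-24 at 1 μM. Triplicates; compared with curcumin by Student's t-test.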

Nalm-6 cells = assay: Apoptosis assay via annexin V-FITC/PI staining, Nalm-6; type: cell-based, human; details: 24 h; for apoptosis (phosphatidylserine externalization, annexin V-FITC positive cells): 1 μM, flow cytometry
Outline: as §3

Jurkat cells [9] = assay: Mitochondrial membrane potential assay; type: cell-based, human; details: 1 μM, 7 h, JC-1, flow cytometry
Outline: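 Jurkat at 3x10^4 cells per mL per well (24-well) exposed 7 h to 1 μM. JC-1 then added, 30 min at 37 °C, followed by flow cytometry of ~10,000 events. 50 μM CCCP served as depolarization control, with 1% DMSO and untreated controls. Triplicates, t-test vs DMSO.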

[10] = tested on: caspase-3/7 in Jurkat cells; assay: Caspase-3/7 activity assay; type: cell-based, human; details: 1 μM, 20 h, NucView 488, flow cytometry
Outline: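 Jurkat seeded at 100 cells/μL (24-well) and treated 20 h with 1 μM. Active caspase-3/7 detected in live cells with the NucView 488 fluorogenic substrate by flow cytometry, ~10,000 events per sample. Positive controls were 2 μg/ml camptothecin and 10 μM curcumin, plus DMSO and untreated controls. Triplicates, t-test vs DMSO.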

[11] = tested on: leukemia and lymphoma neoplasms; assay: DNS cytotoxicity screen at 1 μM, leukemia/lymphoma panel; type: cell-based; details: human leukemia/lymphoma cell lines
[12] = tested on: non-malignant MCF-10A and Hs-27 cell lines; assay: DNS cytotoxicity screen at 1 μM, non-malignant cells; type: cell-based; details: 20 h
Outline: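 Single-concentration DNS screen: 1 μM in 1% v/v DMSO for 20 h. Hoechst 33342 and PI (1 μg/ml each) added 1 h before automated imaging. Percent dead was calculated from co-stained nuclei out of total nuclei per well. Controls were 300 μM H2O2, 1% DMSO and untreated wells. Run in triplicate and shown as heat map.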

SMILES | selectivity ratio at 20 h (DNS cytotoxicity assay [1]) | CC50 (CEM) [µM] | selectivity ratio at 20 h (DNS cytotoxicity assay [2]; Jurkat cells vs Hs-27 cells) | CC50 (Jurkat) [µM] | selectivity ratio at 20 h (DNS cytotoxicity assay [3]) | CC50 (Nalm 6) [µM] | selectivity ratio at 20 h (DNS cytotoxicity assay [4]) | CC50 (Ramos) [µM] | CC50 at 24 h (DNS cytotoxicity assay [5]) [µM] | CC50 at 24 h (DNS cytotoxicity assay [6]) [µM] | CC50 at 24 h (DNS cytotoxicity assay [7]) [µM] | apoptosis (phosphatidylserine externalization, annexin V-FITC positive cells) (Jurkat cells [8]) | apoptosis (phosphatidylserine externalization, annexin V-FITC positive cells) (Nalm-6 cells) | further results
CCN(CC)CCOc1ccc(C(=O)Oc2ccc(C=C3CN(C)CC(=Cc4ccc(OC(=O)c5ccc(OCCN(CC)CC)cc5)cc4)C3=O)cc2)cc1 [Compound 1, 3,5-bis{4-[4-(2-diethylaminoethoxy)phenylcarbonyloxy]benzylidene}-1-methyl-4-piperidone] | 8.1 | 0.59 ± 0.03 | 11.1 | 0.43 ± 0.02 | 5.6 | 0.86 ± 0.03 | 6.7 | 0.71 ± 0.01 | 4.68 ± 0.83 | 4.78 ± 0.03 | 15.6 ± 0.14 | ~ 70% | ~ 50% | selectivity ratio at 20 h (DNS cytotoxicity assay [2]): > 10; selectivity ratio at 20 h (DNS cytotoxicity assay [2]; Jurkat cells vs CCD-112CoN cells): 10.9; selectivity ratio at 20 h (DNS cytotoxicity assay [2]; Jurkat cells vs MCF-10A cells): 36.3; apoptotic activity as compared with curcumin (Jurkat cells [8]; both compounds at 1 μM): 10 fold; apoptotic activity as compared with curcumin (Nalm-6 cells; both compounds at 1 μM): 22.3 fold; mitochondrial depolarization (Jurkat cells [9]): ~ 80%; caspase-3/7 activation (active caspase 3/7-positive cells) [10]: > 90%; in vitro cytotoxic concentration compared with curcumin [11]: approximately ten times more effective than curcumin; toxicity to non-malignant cell lines (heat map) [12]: low toxicity
COc1cc(/C=C/C(=O)CC(=O)/C=C/c2ccc(O)c(OC)c2)ccc1O [Curcumin, reference compound] | 1.4 | 10.6 ± 0.06 | 1.4 | 10.86 ± 0.04 | 1.4 | 11 ± 0.2 | 1.7 | 9.25 ± 0.37 | 15.8 ± 0.13 | 15.3 ± 0.38 | 14.1 ± 0.66 | did not induce significant PS externalization | did not induce significant PS externalization | –
